Test results as given in ChEMBL document CHEMBL2311390, “Synthesis and preliminary evaluation of pharmacological properties of some piperazine derivatives of xanthone” (Bioorg Med Chem, 2013).

Experiments:
Rattus norvegicus [1] = assay: Antiarrhythmic activity in iv dosed Wistar rat adrenaline-induced arrhythmia model assessed as reduction of heart-rhythm disturbance administered 15 mins adrenaline-challenge; type: functional; settings: 0.25 h
Method in brief: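 Anaesthetised male Wistar rats (thiopental 75 mg/kg ip). Test compound iv at 1 mL/kg, given 15 min before adrenaline 20 µg/kg iv. Activity means no premature beats and inhibition of arrhythmia, judged against a control group. There were three dose groups of six rats. ED50 with confidence limits was calculated by the Litchfield–Wilcoxon method.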

Rattus norvegicus [2] = assay: Cardiotoxicity in Wistar rat assessed as hear beats per min at 2.5 mg/kg, iv after 10 mins by ECG analysis; type: toxicity, organism-based; parameters: dose 2.5 mg/kg, route intravenous; settings: in vivo
Rattus norvegicus [3] = assay: Cardiotoxicity in Wistar rat assessed as QRS interval at 2.5 mg/kg, iv after 10 mins by ECG analysis; type: toxicity, organism-based; parameters: dose 2.5 mg/kg, route intravenous; settings: in vivo
Rattus norvegicus [4] = assay: Cardiotoxicity in Wistar rat assessed as QRS interval at 2.5 mg/kg, iv after 5 mins by ECG analysis; type: toxicity, organism-based; parameters: dose 2.5 mg/kg, route intravenous; settings: in vivo
Method in brief: (§1)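 Male normotensive Wistar rats (170–350 g, groups of six) were anaesthetised. Compound was given iv at 1 mL/kg. ECG was recorded just before dosing and at 1, 5 and 15 min after, and PQ, QRS and QT intervals and heart rate were read. Groups were compared by one-way ANOVA.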

Rattus norvegicus [5] = assay: Cardiotoxicity in Wistar rat assessed as PQ interval at 2.5 mg/kg, iv after 15 mins by ECG analysis; type: toxicity, organism-based; parameters: dose 2.5 mg/kg, route intravenous; settings: in vivo, 0.25 h; method in brief: as §1
Rattus norvegicus [6] = assay: Cardiotoxicity in Wistar rat assessed as hear beats per min at 2.5 mg/kg, iv after 15 mins by ECG analysis; type: toxicity, organism-based; parameters: dose 2.5 mg/kg, route intravenous; settings: in vivo, 0.25 h; method in brief: as §1
Rattus norvegicus [7] = assay: Cardiotoxicity in Wistar rat assessed as QRS interval at 2.5 mg/kg, iv after 15 mins by ECG analysis; type: toxicity, organism-based; parameters: dose 2.5 mg/kg, route intravenous; settings: in vivo, 0.25 h; method in brief: as §1
Rattus norvegicus [8] = assay: Hypotensive activity in normotensive Wistar rat assessed as reduction of systolic blood pressure at 0.31 mg/kg, iv after 10 mins; type: functional, Artery
Method in brief: (§2)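 Male normotensive Wistar rats (170–350 g) anaesthetised with thiopental 75 mg/kg ip; right carotid artery cannulated with heparinised saline-filled polyethylene tubing for pressure recording. After a 5 min stabilisation, compound given into the caudal vein at 1 mL/kg. Systolic pressure is recorded at 0, 5, 10, 20, 30 and 60 min, and the data are reported as mean ± SEM of five to six animals, with one-way ANOVA.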

[9] = Displacement of [3H]CGP-12177 from beta1-adrenergic receptor in rat cerebral cortex by liquid scintillation counting; type: tissue-based
Method in brief: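 Rat cerebral cortex was homogenised in ice-cold 50 mM Tris-HCl pH 7.6 and spun at 20,000 g for 20 min at 0–4 °C, then washed once. Radioligands: [3H]prazosin 0.2 nM for α1, [3H]clonidine 2 nM for α2, [3H]CGP-12177 0.2 nM for β1. Test compounds were run at 7–8 concentrations from 10^-11 to 10^-4 M. Nonspecific binding was defined with phentolamine (α1), clonidine (α2) or propranolol (β1). Counting was by liquid scintillation, in duplicate. Ki was derived by Cheng–Prusoff from 2–3 experiments.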

Rattus norvegicus [10] = assay: Hypotensive activity in normotensive Wistar rat assessed as reduction of systolic blood pressure at 0.16 mg/kg, iv after 20 mins; type: functional, Artery; method in brief: as §2
Rattus norvegicus [11] = assay: Hypotensive activity in normotensive Wistar rat assessed as reduction of systolic blood pressure at 0.16 mg/kg, iv after 10 mins; type: functional, Artery
Method in brief: (§3)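 Male normotensive Wistar rats were anaesthetised with thiopental 75 mg/kg ip. The right carotid artery was cannulated with heparinised saline for pressure recording. After 5 min of stabilisation, compound was injected into the tail vein at 1 mL/kg. Systolic and diastolic pressure were followed up to 60 min. Data are means ± SEM of 5–6 rats, analysed by one-way ANOVA.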

Rattus norvegicus [12] = assay: Cardiotoxicity in Wistar rat assessed as PQ interval at 2.5 mg/kg, iv after 10 mins by ECG analysis; type: toxicity, organism-based; parameters: dose 2.5 mg/kg, route intravenous; settings: in vivo
Rattus norvegicus [13] = assay: Hypotensive activity in normotensive Wistar rat assessed as reduction of diastolic blood pressure at 0.16 mg/kg, iv after 5 mins; type: functional, Artery; method in brief: as §3
Rattus norvegicus [14] = assay: Cardiotoxicity in Wistar rat assessed as PQ interval at 2.5 mg/kg, iv after 5 mins by ECG analysis; type: toxicity, organism-based; parameters: dose 2.5 mg/kg, route intravenous; settings: in vivo; method in brief: as §1
Rattus norvegicus [15] = assay: Cardiotoxicity in Wistar rat assessed as QT interval at 2.5 mg/kg, iv after 5 mins by ECG analysis; type: toxicity, organism-based; parameters: dose 2.5 mg/kg, route intravenous; settings: in vivo; method in brief: as §1
Rattus norvegicus [16] = assay: Cardiotoxicity in Wistar rat assessed as hear beats per min at 2.5 mg/kg, iv after 5 mins by ECG analysis; type: toxicity, organism-based; parameters: dose 2.5 mg/kg, route intravenous; settings: in vivo; method in brief: as §1
Rattus norvegicus [17] = assay: Cardiotoxicity in Wistar rat assessed as QT interval at 2.5 mg/kg, iv after 15 mins by ECG analysis; type: toxicity, organism-based; parameters: dose 2.5 mg/kg, route intravenous; settings: in vivo, 0.25 h; method in brief: as §1
Rattus norvegicus [18] = assay: Cardiotoxicity in Wistar rat assessed as QT interval at 2.5 mg/kg, iv after 10 mins by ECG analysis; type: toxicity, organism-based; parameters: dose 2.5 mg/kg, route intravenous; settings: in vivo

Ki [9] [µM]	Structure (SMILES)	ED50 (Rattus norvegicus [1]) [mg/kg]	Activity (Rattus norvegicus [2]) [bpm]	Activity (Rattus norvegicus [3]) [ms]	Activity (Rattus norvegicus [4]) [ms]	Activity (Rattus norvegicus [5]) [ms]	Activity (Rattus norvegicus [6]) [bpm]	Activity (Rattus norvegicus [7]) [ms]	Activity (Rattus norvegicus [8]) [mmHg]	Activity (Rattus norvegicus [10]) [mmHg]	Activity (Rattus norvegicus [11]) [mmHg]	Activity (Rattus norvegicus [12]) [ms]	Activity (Rattus norvegicus [13]) [mmHg]	Activity (Rattus norvegicus [14]) [ms]	Activity (Rattus norvegicus [15]) [ms]	Activity (Rattus norvegicus [16]) [bpm]	Activity (Rattus norvegicus [17]) [ms]	Activity (Rattus norvegicus [18]) [ms]
3.2	COc1ccccc1N1CCN(CCCOc2cccc3c(=O)c4ccccc4oc23)CC1.Cl	0.69	306.7	20.6	20.4	43.5	295.7	20.3	122.8	113.4	114	43.2	97	43	70	314.4	71.8	69.8
11.2	COc1ccccc1N1CCN(CC(COc2cccc3c(=O)c4ccccc4oc23)OC(C)=O)CC1.Cl (racemic)	0.87	369	19	19	48	366.3	19	–	–	–	48	–	48	61.8	375	60	60
7.6	COc1ccccc1N1CCN(CC(O)COc2cccc3c(=O)c4ccccc4oc23)CC1.Cl (racemic)	0.88	315.2	19.8	19.6	42.8	303.3	20.2	121.8	118.5	124.8	43.3	109.2	44.3	69.7	341.2	68.4	68.2
